# Screens (PubChem BioAssay)
# TCR-CD3 inh: human TCR-CD3 binding inhibition; TAMRA-labeled TCR probe fluorescence, biochemical; inhibition, % at 9.4 µM; AID 651800; 360,000 compounds, 0.37% hits; in the data active means inhibition above about 19%;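 further: recombinant mutant TCR 2C K166C tagged with TAMRA read by polarization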
# SIAE primary: inhibitors of human sialic acid acetylesterase SIAE | SIAE FP-Rh probe binding, fluorescence polarization | Q9HAT2 | inhibition, % at 9.66 µM | 370,000 compounds, 0.69% hits | AID 1053197;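 active means inhibition above a cutoff: mean of compounds within the control limits plus 3 SD of those, cut at about 17% in these data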
# PRMT1 inh: PRMT1 (human) inhibition, primary screen; inhibition, % at 2.79 µM; Q99873; recombinant PRMT1, activity-based probe fluorescence polarization; 370,000 compounds, 1.3% hits;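 active means inhibition above about 21% made by adding two undisclosed values, limit read from the data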
# HTRA1 inh: inhibitors of human serine peptidase HTRA1; inhibition, % at 5.96 µM; AID 504803; 340,000 compounds, 0.5% hits; Q92743; recombinant HTRA1, FP-rhodamine activity-based probe, fluorescence polarization; in the data active means inhibition above about 36%
# Target sequence (Q92743 whole entry, looked up): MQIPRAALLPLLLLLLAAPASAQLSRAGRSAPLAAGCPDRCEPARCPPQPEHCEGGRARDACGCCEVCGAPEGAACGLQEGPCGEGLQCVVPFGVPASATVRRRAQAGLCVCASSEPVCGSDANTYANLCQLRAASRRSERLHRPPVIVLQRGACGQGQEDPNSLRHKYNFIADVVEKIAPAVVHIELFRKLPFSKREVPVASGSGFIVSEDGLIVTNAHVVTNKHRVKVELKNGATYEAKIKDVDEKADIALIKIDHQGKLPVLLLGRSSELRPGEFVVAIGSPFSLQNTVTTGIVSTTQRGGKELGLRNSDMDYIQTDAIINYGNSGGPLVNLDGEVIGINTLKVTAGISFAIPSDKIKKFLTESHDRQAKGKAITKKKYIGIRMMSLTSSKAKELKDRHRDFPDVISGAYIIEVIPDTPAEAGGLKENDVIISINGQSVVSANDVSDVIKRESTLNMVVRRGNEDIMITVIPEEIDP
# ABHD4 inh: ABHD4 (mouse) inhibition, primary FP screen; Q8VD66; purified mABHD4, FP-Rh probe fluorescence polarization; inhibition, % at 8.92 µM; 370,000 compounds, 0.54% hits;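 active means inhibition exceeding the mean over every tested compound plus 3 SD, cut at about 30% in these data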
#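 Test system: mABHD4 protein | Buffer or medium: HEPES pH 7.0 buffer, 150 mM NaCl, 0.01% Pluronic F-127 | Probe or stimulus: FP-Rh fluorescent activity-based probe, added after compound pre-incubation | Timing: Pre-incubation 45 min, probe exposure 60 min, at 25 °C | Technique: Fluorescence polarization, excitation 525 nm, emission 598 nm, BODIPY TMR filters | Repeats: Single well per compound (singlicate)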
# mABHD4 conf: ABHD4 (mouse) inhibition, FP confirmation | purified mABHD4, FP-Rh probe fluorescence polarization | 1,800 compounds, 55% hits | shares compounds with ABHD4 inh | inhibition, % at 8.92 µM | AID 720658;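 active means mean inhibition across replicates above the hit cutoff set in the primary screen, cut at about 30% in these data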
# Hits are given with their value; i = inactive; nt = no result shown. The list is not random: actives were taken first. Their share in the collection is about 2.5%.
SMILES,TCR-CD3 inh,SIAE primary,PRMT1 inh,HTRA1 inh,ABHD4 inh,mABHD4 conf
CCOC(=O)CSc1nc(Nc2ccc3c(c2)OCO3)c2ccccc2n1,i,i,i,i,40.0,32.4
c1ccc2c(-c3ccc(OCCN4CCCCC4)cc3)c(-c3ccsc3)sc2c1,i,i,i,i,40,i
COC(=O)C1=C(C)N(Cc2cccc(C(F)(F)F)c2)C(=NCc2ccc3c(c2)OCO3)NC1c1cccc(C(F)(F)F)c1 (stereo unspecified),i,i,i,nt,i,nt
CCN(CC)c1c(C)nc2ccc(C(=O)Nc3cc(-c4ccccc4)ccc3OC)cn12,i,i,i,nt,53,59
COc1cccc(-n2c(=O)c3cc(OC)c(OC)cc3n(CC(=O)Nc3cc(C)[nH]n3)c2=O)c1,i,i,i,i,i,nt
Cc1ccc(S(=O)(=O)N2[C@@H](c3ccccc3F)C(C(=O)O)=CC[C@H]2c2ccc(C(C)C)cc2)cc1,i,i,i,i,33,i
O=c1c2ccccc2[nH]c2ccc(O)cc12,i,i,i,i,41,i
COc1cc(-n2nc(C)c3c2OC(N)=C(C#N)C3c2ccccc2)c(Cl)c(Br)c1O (stereo unspecified),i,i,i,i,30,40
CC(=O)c1ccc(NC(=O)C(C)OC(=O)CCN=C2NS(=O)(=O)c3ccccc32)cc1 (stereo unspecified),i,i,i,i,i,nt
CCN(C(=O)c1ccc(S(C)(=O)=O)cc1)C12CC3CC(CC(C3)C1)C2,i,i,i,i,93,i
O=C(NCc1ccccc1)c1nccnc1CO,i,i,i,i,i,nt
CC(C(=O)O)N1C(=O)/C(=C/C=C/c2ccco2)SC1=S (stereo unspecified),i,i,56,i,37,i
COC(=O)C[C@H]1C=C[C@@H](NC(=O)Nc2c(C)noc2C)[C@@H](CO)O1,i,i,i,nt,i,nt
Cc1ccc(NCc2ccc(O)c3ncccc23)cc1,i,i,i,i,i,nt
O=C(/C=C/c1ccc([N+](=O)[O-])cc1)c1ccccc(=O)c1O,i,i,i,i,43.2,i
Cc1ccc(C2C3CSCC=C3C(C#N)=C(N)C2(C#N)C#N)cc1 (stereo unspecified),i,i,i,i,i,nt
C#CCNC(=O)C[C@H]1C[C@@]2(C(=O)OC)C(=C[C@H](COCc3ccccc3)O[C@@H]2C)N(CCCCCCCC)C1=O,nt,i,i,nt,i,nt
COC(=O)C1=C(C)N(Cc2cccc(C(F)(F)F)c2)C(=NCc2ccc(OC)cc2)NC1c1cccc(C(F)(F)F)c1 (stereo unspecified),i,i,i,nt,31,41
COc1cccc(NC(=O)COC(=O)c2sccc2C)c1,i,i,i,i,i,nt
CCOc1ccc(NC(=O)c2c(NC(=O)CNCCN3CCOCC3)sc3c2CCC3)cc1,i,i,i,i,i,nt
Cc1cccc(NS(=O)(=O)c2cc(C(=O)NCCC3=CCCCC3)ccc2Cl)c1,i,i,i,i,i,nt
Cc1ccc(CNC(=O)c2ccc3c(=O)[nH]c4c(C(=O)NCC5CCCO5)sc(=S)n4c3c2)cc1 (stereo unspecified),i,i,i,i,33.0,40.8
CN1c2cccc3cccc(c23)N(C)C1(C)C,i,i,i,i,i,nt
Cc1csc(NC(=O)c2cccc(Cn3nc(C)c(Br)c3C)c2)n1,i,i,i,i,49.9,i
C=CCN(Cc1ccccc1)C(C#CC(=C)C)Cc1ccccc1 (stereo unspecified),nt,i,i,nt,i,nt
SMILES,TCR-CD3 inh,SIAE primary,PRMT1 inh,HTRA1 inh,ABHD4 inh,mABHD4 conf
CC(C)(c1ccccc1)c1ccc(OCC(O)CNC2CCN(Cc3ccccc3)CC2)cc1 (stereo unspecified),i,i,i,i,31.6,36.2
COC/C=C/C1=CC2=CC(=O)C(C)(OC(=O)c3cnc4ccccc4n3)C(=O)C2=CN1Cc1ccccc1 (stereo unspecified),i,i,i,i,34,i
Cc1ccc2c(c1)c(N=Nc1cccc(C(=O)O)c1)c(O)n2C,i,i,i,i,31,45
COC(=O)C1=C(C)NC(=O)/C1=C\c1cc(C)n(-c2ccccc2)c1C,i,i,i,i,i,nt
CCOC(=O)c1c(-c2ccccc2)[nH]c2ccc(O)cc12,i,i,i,i,31,42
Cc1nc2ccc(S(=O)(=O)NCC(=O)N(C)Cc3ccccc3F)cc2s1,nt,i,i,nt,i,nt
